Compound activity from PubChem.
ERAP1 HTS inh = human ERAP1 aminopeptidase inhibitors, primary screen, biochemical, single point, plate reader; Endoplasmic reticulum aminopeptidase 1 (Homo sapiens), Q9NZ08; recombinant ERAP1, Leu-AMC fluorescence, 60 min; inhibition, % at 10.7 µM; 340,000 compounds, 0.15% hits;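 active = mean replicate inhibition of at least 30%, or all replicates individually reaching that 30% level; inactive = mean below 30% and not every replicate reaching it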;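 also: 0% = neutral control wells and 100% = L-leucinethiol positive control wells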
Target sequence (Q9NZ08 whole entry, looked up): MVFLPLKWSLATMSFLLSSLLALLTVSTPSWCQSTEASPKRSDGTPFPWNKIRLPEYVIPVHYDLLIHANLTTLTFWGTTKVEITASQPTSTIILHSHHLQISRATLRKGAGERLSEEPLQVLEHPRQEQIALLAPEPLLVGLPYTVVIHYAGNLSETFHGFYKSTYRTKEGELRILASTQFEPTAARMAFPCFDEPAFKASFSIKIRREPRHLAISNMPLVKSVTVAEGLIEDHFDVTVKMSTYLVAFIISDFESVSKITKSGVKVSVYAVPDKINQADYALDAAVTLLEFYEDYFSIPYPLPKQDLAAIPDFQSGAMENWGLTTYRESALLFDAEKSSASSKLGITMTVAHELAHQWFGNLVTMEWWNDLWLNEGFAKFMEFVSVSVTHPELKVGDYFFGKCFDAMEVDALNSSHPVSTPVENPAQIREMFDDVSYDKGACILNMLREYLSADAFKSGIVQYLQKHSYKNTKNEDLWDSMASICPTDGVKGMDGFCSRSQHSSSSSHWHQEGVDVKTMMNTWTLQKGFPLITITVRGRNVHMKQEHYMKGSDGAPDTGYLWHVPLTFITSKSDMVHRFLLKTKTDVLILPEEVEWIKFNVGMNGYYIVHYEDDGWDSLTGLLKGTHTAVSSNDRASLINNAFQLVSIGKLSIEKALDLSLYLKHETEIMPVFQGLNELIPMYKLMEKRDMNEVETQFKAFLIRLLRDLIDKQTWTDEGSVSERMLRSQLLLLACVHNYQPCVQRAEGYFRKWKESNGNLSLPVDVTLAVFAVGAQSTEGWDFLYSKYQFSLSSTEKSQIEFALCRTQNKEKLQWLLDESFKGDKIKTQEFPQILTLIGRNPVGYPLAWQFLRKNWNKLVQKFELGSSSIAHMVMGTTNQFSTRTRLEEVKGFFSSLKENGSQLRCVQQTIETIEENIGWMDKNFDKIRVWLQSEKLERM
FGF22 binding = binders of human FGF22 protein, primary screen, FGF22 synaptogenesis inhibitor project, biophysical, thermal shift, single point. Fibroblast growth factor 22 (Homo sapiens), Q9HCT0. recombinant FGF22 thermal shift, SYPRO orange fluorescence; percent of sucrose octasulfate shift, DMSO zero. activity (Tm shift, normalised), % at 9.99 µM. 340,000 compounds, 1.5% hits. AID 651658, 2012;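 active = mean Tm shift, scaled 0 neutral to 100 positive control, at about 1.3% or above, every replicate too, limit read from the data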
S100A4 inh HTS = inhibitors of S100A4-myosin IIA peptide binding, primary screen, biochemical, fluorescence polarization, TAMRA-MyoIIA peptide | Protein S100-A4 (Homo sapiens), P26447 | inhibition, % at 10.7 µM | 360,000 compounds, 0.14% hits;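 active = mean inhibition of at least 70% across replicates, with every replicate also reaching that level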
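Compound dosing: one dose per compound; test system: human S100A4 monomer with TAMRA-labelled myosin IIA peptide; probe or stimulus: TAMRA-labelled myosin IIA heavy-chain peptide probe, 5 nM; medium: HEPES buffer with Ca2+, pH 7.2; schedule: 5 min incubation before reading; benchmarks: neutral control DMSO, positive control TFP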
PDI turbidity = inhibitors of human PDI, primary screen, biochemical, turbidity, single point, plate reader | AID 588391, 2011 | 350,000 compounds, 0.052% hits | PDI insulin aggregation turbidity, A650, 90 min | Protein disulfide-isomerase (Homo sapiens), P07237 | inhibition, % at 10 µM;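 active = mean inhibition across replicates of 30% or more, whatever share of single replicates reach that level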
ERp5 inh = inhibitors of ERp5-driven insulin aggregation, primary screen, biochemical, turbidity, absorbance 650 nm, single point | Protein disulfide-isomerase A6 (Homo sapiens), Q15084 | 90 min | inhibition, % at 9.99 µM | 350,000 compounds, 0.05% hits | AID 651711, 2012;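 active = mean replicate inhibition above about 25%, with every replicate also reaching it, limit read from the data, passing the limit was not always enough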
* = called active by the depositor; . = no result given. Shown is part of a subset that was picked to be rich in hits.

SMILES	ERAP1 HTS inh	FGF22 binding	S100A4 inh HTS	PDI turbidity	ERp5 inh
CC1=C(C(=O)N2CCOCC2)C(c2ccc(OC(F)F)cc2)NC(=S)N1c1ccccc1 (configuration not stated)	1	43*	7	3	2
OC1(c2cccs2)CN(c2ccccc2)C2=[N+]1CCCC2 (configuration not stated)	0	43*	-4	-3	-1
CC(=O)C1=C(O)C(=O)N(Cc2cccnc2)C1c1ccc(C(C)C)cc1 (configuration not stated)	0	43*	-11	6	-2
CCS(=O)(=O)c1ccc2c(c1)N(S(C)(=O)=O)CC(C(=O)NCCOC)O2 (configuration not stated)	.	.	.	-13	.
O=S(=O)(c1cccs1)N1CCC2(CC1)OCCO2	1	0	4	-1	-1
C[C@@H]1CN([C@@H](C)CO)C(=O)c2cc(NS(=O)(=O)c3ccccc3)ccc2O[C@H]1CN(C)C(=O)Nc1ccc2c(c1)OCO2	2	1	5	.	58*
CCNC(=O)[C@H]1[C@H](CO)[C@H]2Cn3c(ccc(-c4ccc(F)cc4)c3=O)[C@@H]1N2C	8	0	138*	.	-5
O=C(NCCc1ccccc1)C1CCN(S(=O)(=O)N2CCOCC2)CC1	-2	44*	5	-4	7
CCCCCC(O)CCCC(=O)O (configuration not stated)	-3	0	-8	0	2
CCOC(=O)c1c(C)c(C(=O)N2CCCCCC2)c(C)n1C	.	.	.	-6	.
COc1ccc(/C=N/OC(=O)Nc2ccccc2OC)cc1	-1	43*	0	-1	1
Cc1ccc(C2=NN(C(=O)c3ccco3)C(O)(C(F)(F)F)C2)cc1 (configuration not stated)	-1	44*	1	-3	-8
C1CCCC(N2CCNCC2)CC1	.	.	.	0	.
O=c1cnnc(N/N=C/c2ccc3c(c2)OCO3)[nH]1	.	0	-4	-4	-2
CCS(=O)(=O)Nc1ccc2c(c1)C(=O)N(C)C[C@@H](OC)[C@H](C)CN(C(C)=O)[C@@H](C)CO2	3	0	-2	.	-1
CN1CCCCN2[C@H](C1)[C@H](c1ccc(C#CC3(O)CCCC3)cc1)[C@@H]2CO	5	0	13	.	6
Cc1cccc(C)c1OCC(C)N (configuration not stated)	3	0	-1	0	2
CC(C)NC(=O)N1[C@@H](CO)[C@@H](c2ccccc2)C12CN(C(=O)Cc1ccccc1)C2	-7	0	7	.	-6
COc1ccc(OCCOC(=O)c2cccs2)cc1	.	.	.	3	.
COc1cc(C(=O)NCCc2c[nH]c3ccccc23)ccc1OCc1c(C)noc1C	-3	1	-10	-1	1
O=C(CCn1c(=S)oc2ccccc21)Nc1ccccc1F	0	44*	-1	25	1
C/C(=N\NC(=O)c1cc(C)[nH]n1)c1cccs1	-3	44*	-3	1	-1
CCOc1c(Cl)cc(CNC(C)(C)CC(C)(C)C)cc1OC	.	.	.	35*	.
CC(C)NC(=O)Nc1cccc2c1O[C@H](CN(C)Cc1ccc(C(=O)Nc3ccccc3N)cc1)[C@H](C)CN([C@@H](C)CO)C2=O	2	0	-3	.	8
Cc1cc(Cl)ccc1NC(=O)COC(=O)c1nc2nccc(C)n2n1	0	43*	11	-4	3
SMILES	ERAP1 HTS inh	FGF22 binding	S100A4 inh HTS	PDI turbidity	ERp5 inh
CC(C)NC(C(=O)Nc1cc(Cl)cc(Cl)c1)c1ccccc1 (configuration not stated)	.	.	.	1	.
O=C(Nc1cccnc1)c1ccc(-c2ccc(Cl)cc2)o1	-1	0	2	-2	2
O=C(C[C@H]1C[C@@H]2c3cc(NC(=O)C4CCC4)ccc3O[C@@H]2[C@H](CO)O1)NCc1cc(F)ccc1F	1	-1	-4	.	-3
CCN(CC)C(=O)N1CCN(S(=O)(=O)c2ccccc2)CC1	0	43*	5	1	3
CCn1c(/C=C/c2cc[n+](C)cc2)nc2ccccc21	59*	0	3	-5	5
COc1ccc(NC(=S)NNC(=S)Nc2cccc(C(F)(F)F)c2)cc1	.	0	-3	20	1
O=C(O)CN1C(=O)c2ccc(Oc3cccc4c3C(=O)N(CC(=O)O)C4=O)cc2C1=O	.	.	.	0	.
Cc1occc1C(=O)N/N=C/C1=C(N2CCOCC2)C(=C/c2ccc(Cl)cc2Cl)/CC1	4	43*	2	-5	-1
CCOc1ccc(N(CC)S(=O)(=O)c2ccc3c(c2)n(C)c(=O)c(=O)n3C)cc1	-3	0	-4	-24	6
C[C@H](CO)N1C[C@H](C)[C@H](CN(C)S(=O)(=O)c2ccccc2)Oc2ccc(NC(=O)C3CC3)cc2C1=O	0	-1	11	.	-1
CCOC(=O)c1c[nH]n2c(=O)cc(C)nc12	.	0	-1	5	4
C[C@@H]1CCCCO[C@H](CN(C)C(=O)Nc2ccc(F)cc2)[C@H](C)CN([C@@H](C)CO)C(=O)c2cc(NC(=O)Nc3ccc(C(F)(F)F)cc3)ccc2O1	-4	1.3*	-6	.	0
S=c1nn[nH]c2ccccc12	0	43*	-2	-7	2
CCCNC(=O)C[C@H]1CC[C@H]2[C@H](COc3ccc(NS(=O)(=O)c4ccccc4C)cc3C(=O)N2C)O1	0	.	-5	.	2
Cc1ccccc1N1CC2=C(C1=O)C(c1ccccc1)NC(=O)N2C (configuration not stated)	-1	0	3	-4	-2
CCCC(=O)Nc1nnc(SCC(=O)NCc2ccc3c(c2)OCO3)s1	-2	0	1	-4	-5
O=C(Cn1nnc2c(cnn2-c2ccc(F)cc2)c1=O)Nc1ccccc1C(F)(F)F	4	43*	-3	-9	2
COc1ccc(-c2csc(-c3cccs3)n2)c(OC)c1	2	42	1	4	6
CC(=O)N(C1=C(Cl)C(=O)c2ccccc2C1=O)C1CCCCC1	68*	-1	-2	-4	2
